Results from different studies.
Protocols differ between the studies behind these lines.
CDK1: Cyclin-dependent kinase 1 (CDK1, Homo sapiens, UniProt P06493)
CDK9: Cyclin-dependent kinase 9 (CDK9, Homo sapiens, UniProt P50750)
MAP2K7: Dual specificity mitogen-activated protein kinase kinase 7 (MAP2K7, Homo sapiens, UniProt O14733)

Structure (SMILES) | target | test | test system | setting | quantity | result
C[C@H]1CN(CC2CCN(c3ccc(C4CCC(=O)NC4=O)cc3F)CC2)CC[C@H]1NS(=O)(=O)c1ccc(Nc2ncc(C(F)(F)F)c(N3CCC[C@](C)(O)C3)n2)c(F)c1 (stereo partly shown) | CDK1 | protein level, degrader, western blot | TOV21G | – | Dmax | 40%
Cc1cc2c(C(N)=O)c(N)n(-c3c(C)ccc(O)c3C)c2nc1C | Proto-oncogene tyrosine-protein kinase Src (SRC, Homo sapiens, UniProt P12931) | enzyme activity, inhibitor, TR-FRET | – | 1.524 nM | inhibition | 20.4%
C#Cc1cc(-c2cc(Nc3nc(N[C@@H](C)c4ccc(F)cn4)ncc3Cl)n[nH]2)ccc1C=O | Phosphorylase b kinase gamma catalytic chain, skeletal muscle/heart isoform (PHKG1, Homo sapiens, UniProt Q16816) | enzyme activity, inhibitor | – | 0.2 µM | inhibition | 80.2%
C[C@H]1CN(c2ccc(C3CCC(=O)NC3=O)cc2F)CCN1CC12CCC(NS(=O)(=O)c3ccc(Nc4ncc(C(F)(F)F)c(N5CCC[C@](C)(O)C5)n4)c(F)c3)(CC1)CO2 (stereo partly shown) | CDK1 | protein level, degrader, western blot | TOV21G | – | Dmax | 32%
COc1ccc2oc(-c3ccc4nc(N)oc4c3)c/c(=N\c3ccccc3NC(=O)CCN)c2c1 | Proto-oncogene tyrosine-protein kinase Src (SRC, Homo sapiens, UniProt P12931, T341M) | cell-free assay | – | 1 µM | remaining signal | 90%
C[C@]1(O)CCCN(c2nc(Nc3ccc(S(=O)(=O)N[C@@H]4CCN(CC5CCN(c6ccc(C7CCC(=O)NC7=O)cc6F)CC5)C[C@H]4F)cc3F)ncc2C(F)(F)F)C1 (stereo partly shown) | CDK1 | protein level, degrader, western blot | TOV21G | – | Dmax | 26%
CC(C)(C)c1cnc(CSc2cnc(NC(=O)C3CCN(C(=O)CCCCCCCCCCN4Cc5cc6c(cc5C4)C(=O)N(C4CCC(=O)NC4=O)C6=O)CC3)s2)o1 (stereo not shown) | CDK9 | protein level, degrader, western blot | TC-71 | 25 nM | inhibition | 89.1%
NC/C(=C\F)COc1cccc(Cn2c(=S)[nH]c(=O)c3[nH]cnc32)c1 | Myeloperoxidase (Mus musculus, UniProt P11247) | enzyme activity, inhibitor | – | 0.25 µM | remaining activity | 9.08%
CCCCC(=O)Nc1ccc(-c2ccc3ncn(CCC)c(=O)c3c2)cn1 | Ankyrin repeat and protein kinase domain-containing protein 1 (ANKK1, Homo sapiens, UniProt Q8NFD2) | binding, competition with immobilised ligand | – | 0.5 µM | remaining binding | 100%
Cc1cc(O)c(-c2ccc([C@@H](C)CN(C)C)cc2)c2c1[nH]c(=O)c1sccc12 | MAP2K7 | enzyme activity, inhibitor | – | 0.1 µM | inhibition | 4.47%
C1=C/COCc2cc(ccc2OCCN2CCCC2)Nc2nccc(n2)-c2cccc(c2)COC/1 | MAP2K7 | cell-free assay | – | 0.1 µM | remaining signal | 73%
COc1cc(Br)cc(C2NC(=O)NC(C)=C2C(=O)OCc2ccccc2)c1O (stereo not shown) | Voltage-dependent T-type calcium channel subunit alpha-1H (CACNA1H, Homo sapiens, UniProt O95180) | ion current, inhibitor, patch clamp | HEK293 | 10 µM | inhibition | > 60%
CC(C)(C)c1cnc(CSc2cnc(NC(=O)C3CCN(C(=O)CCCCCN4Cc5cc6c(cc5C4)C(=O)N(C4CCC(=O)NC4=O)C6=O)CC3)s2)o1 (stereo not shown) | CDK9 | protein level, degrader, western blot | TC-71 | 25 nM | inhibition | 93.4%
